Measured values published in ChEMBL document CHEMBL1764963, “In vitro and QSAR studies of cucurbitacins on HepG2 and HSC-T6 liver cell lines” (Bioorg Med Chem, 2011).
Active and inactive are the calls of the source. No cut-off for these calls is given here.

Tests used:
[1] = tested on: HepG2; test: Hepatoprotective activity in human HepG2 cells assessed as protection against cell damage after 24 hrs by MTT assay; format: functional
[2] = tested on: HepG2; test: Hepatoprotective activity in human HepG2 cells assessed as inhibition of CCl4-induced toxicity after 24 hrs by MTT assay; format: functional, cell-based; parameters: Activity: scale not given: the % may be the effect or the level left; conditions: for EC50: Homo sapiens, HepG2, 24 h
[3] = tested on: HepG2; test: Cytotoxicity against human HepG2 cells after 24 hrs assessed as inhibition of cell viability by MTT assay; format: cell-based; conditions: Homo sapiens, HepG2, 24 h
[4] = Antiproliferative activity against serum-stimulated rat HSC-T6 cells after 24 hrs by MTT assay; format: functional, cell-based; conditions: HSC-T6, 24 h
[5] = tested on: HeLa; test: Cytotoxicity against human HeLa cells after 24 hrs by MTT assay; format: functional, cell-based
[6] = tested on: HepG2; test: Ratio of IC50 for human HepG2 cells to IC50 for human HeLa cells
Summary of the method: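 Both lines (HepG2 grown 10 days, HeLa 7 days, in EMEM/10% FBS) seeded 24 h in 2% FBS at 30,000 and 15,000 cells/ml. Five-fold serial dilutions over 5 wells for 24 h. Viability by MTT at 570 nm versus cell-free and untreated controls. IC50 derived from log IC50. Ratio taken of the two IC50 values.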

[7] = Cytotoxicity against rat HSC-T6 cell after 24 hrs by MTT assay; format: cell-based; conditions: Rattus norvegicus, HSC-T6, 24 h
[8] = Ratio of IC50 to EC50 for antiproliferative activity in rat HSC-T6 cells; format: functional
[9] = tested on: HepG2; test: Ratio of IC50 to EC50 for hepatoprotective activity in human HepG2 cells; format: functional
[10] = tested on: HepG2; test: Hepatoprotective activity in human HepG2 cells assessed as inhibition of CCl4-induced toxicity at 12.5% IC50 after 24 hrs by MTT assay; format: functional, cell-based
Summary of the method: (§1)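 HepG2 cells grown 10 days in EMEM with 10% FBS, then seeded 24 h at 30,000 cells/ml in 2% FBS. Test agent added together with CCl4 (4.5 x 10^-3 M) for 24 h. Silybin was tested at 1–200 uM. Cucurbitacins were tested at 0.5 and […] their IC50, then at 0.13 and 0.06. MTT read at 570 nm. % protection calculated against CCl4-only and media-only controls. Three experiments, ≥3 replicates each.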

[11] = tested on: HepG2; test: Hepatoprotective activity in human HepG2 cells assessed as inhibition of CCl4-induced toxicity at 6.25% IC50 after 24 hrs by MTT assay; format: functional, cell-based; summary of the method: as §1

Structure (SMILES) | Activity [1] [%] | Activity [2] [%] | IC50 [3] [µM] | EC50 [4] [µM] | IC50 [5] [µM] | Ratio IC50 [6] | IC50 [7] [µM] | Ratio IC50/EC50 [8] | inhibition (INH) [2] [%] | EC50 [2] [µM] | Ratio IC50/EC50 [9] | inhibition [10] | inhibition [11]
CCOC1=C[C@@H]2C(=CC[C@@H]3[C@@]2(C)C(=O)C[C@]2(C)[C@@H]([C@@](C)(O)C(=O)/C=C/C(C)(C)OC(C)=O)[C@H](O)C[C@@]32C)C(C)(C)C1=O | 40 | <50 | 5.1 | 0.27 | 1.1 | 5 | 3.5 | 13 |  |  |  |  | 
CC(C)(O)/C=C/C(=O)[C@](C)(O)[C@H]1[C@H](O)C[C@@]2(C)[C@@H]3CC=C4[C@@H](CC(=O)[C@@H](O)C4(C)C)[C@]3(C)C(=O)C[C@]12C | 40 |  | 80.3 | 0.06 |  |  | 8.7 | 137 | 74 | 13.8 | 6 |  | 
COC1=C[C@@H]2C(=CC[C@@H]3[C@@]2(C)C(=O)C[C@]2(C)[C@@H]([C@@](C)(O)C(=O)CCC(C)(C)O)[C@H](O)C[C@@]32C)C(C)(C)C1=O | 40 |  |  | 0.18 |  |  | 6.7 |  | 74 | 5 |  |  | 
COC1=C[C@@H]2C(=CC[C@@H]3[C@@]2(C)C(=O)C[C@]2(C)[C@@H]([C@@](C)(O)C(=O)/C=C/C(C)(C)O)[C@H](O)C[C@@]32C)C(C)(C)C1=O | 40 |  | 15 | 0.11 |  |  | 6.37 | 60 | 74 | 5.25 | 3 |  | 
CC(=O)OC(C)(C)/C=C/C(=O)[C@](C)(O)[C@H]1[C@H](O)C[C@@]2(C)[C@@H]3CC=C4[C@@H](C=C(OC(C)C)C(=O)C4(C)C)[C@]3(C)C(=O)C[C@]12C | 40 |  | 4.27 | 0.32 |  |  | 2.5 | 8 |  |  |  |  | 
CC(=O)OC(C)(C)/C=C/C(=O)[C@](C)(O)[C@H]1[C@H](O)C[C@@]2(C)[C@@H]3CC=C4[C@@H](C=C(O)C(=O)C4(C)C)[C@]3(C)C(=O)C[C@]12C [CUCURBITACIN E] | 40 |  | 15.2 | 0.04 | 0.1 |  |  |  | 74 | 3.2 |  |  | 
COC1=C[C@@H]2C(=CC[C@@H]3[C@@]2(C)C(=O)C[C@]2(C)[C@@H]([C@@](C)(O)C(=O)/C=C/C(C)(C)OC(C)=O)[C@H](OC(C)=O)C[C@@]32C)C(C)(C)C1=O | 40 |  | 26 | 0.91 | 3.2 | 8 | 11.5 | 13 |  | 5.2 | 5 |  | 
CC(C)(O)/C=C/C(=O)[C@](C)(O)[C@H]1[C@H](O)C[C@@]2(C)[C@@H]3CC=C4[C@@H](C=C(O[C@@H]5O[C@H](CO)[C@@H](O)[C@H](O)[C@H]5O)C(=O)C4(C)C)[C@]3(C)C(=O)C[C@]12C | 40 |  | 390 | 4.15 |  |  | 256 | 62 |  | 195 | 2 |  | 
CCCOC1=C[C@@H]2C(=CC[C@@H]3[C@@]2(C)C(=O)C[C@]2(C)[C@@H]([C@@](C)(O)C(=O)/C=C/C(C)(C)O)[C@H](O)C[C@@]32C)C(C)(C)C1=O | 40 | <50 | 5 | 0.33 |  |  | 2.47 | 8 |  |  |  |  | 
CCOC1=C[C@@H]2C(=CC[C@@H]3[C@@]2(C)C(=O)C[C@]2(C)[C@@H]([C@@](C)(O)C(=O)/C=C/C(C)(C)O)[C@H](O)C[C@@]32C)C(C)(C)C1=O | 40 | <50 |  | 0.34 |  |  | 3.53 |  |  |  |  |  | 
CC(=O)OC(C)(C)/C=C/C(=O)[C@](C)(O)[C@H]1[C@H](O)C[C@@]2(C)[C@@H]3CC=C4[C@@H](C=C(O[C@@H]5O[C@H](CO)[C@@H](O)[C@H](O)[C@H]5O)C(=O)C4(C)C)[C@]3(C)C(=O)C[C@]12C | 40 |  | 227 | 3.28 | 37 | 6 | 102 | 31 |  | 45.3 | 5 |  | 
CC(C)(O)/C=C/C(=O)[C@](C)(O)[C@H]1[C@H](O)C[C@@]2(C)[C@@H]3CC=C4[C@@H](C[C@H](O)C(=O)C4(C)C)[C@]3(C)C(=O)C[C@]12C [CUCURBITACIN D] | 40 |  | 77.3 | 0.07 | 0.7 | 107 | 26 | 379 | 74 | 9 | 9 |  | 
COC1=C[C@@H]2C(=CC[C@@H]3[C@@]2(C)C(=O)C[C@]2(C)[C@@H]([C@@](C)(O)C(=O)/C=C/C(C)(C)OC(C)=O)[C@H](O)C[C@@]32C)C(C)(C)C1=O | 40 |  | 12 | 0.08 |  |  | 2.83 | 35 |  | 2.4 | 5 |  | 
CC(C)(O)/C=C/C(=O)[C@](C)(O)[C@H]1[C@H](O)C[C@@]2(C)[C@@H]3CC=C4[C@@H](C=C(O)C(=O)C4(C)C)[C@]3(C)C(=O)C[C@]12C [CUCURBITACIN I] | 40 |  | 15.8 | 0.02 |  |  | 3.6 | 150 | 74 | 3.16 | 5 |  | 
CC(C)OC1=C[C@@H]2C(=CC[C@@H]3[C@@]2(C)C(=O)C[C@]2(C)[C@@H]([C@@](C)(O)C(=O)/C=C/C(C)(C)O)[C@H](O)C[C@@]32C)C(C)(C)C1=O | 40 | <50 | 7.33 | 0.25 |  |  | 2.53 | 10 |  |  |  |  | 
CCCOC1=C[C@@H]2C(=CC[C@@H]3[C@@]2(C)C(=O)C[C@]2(C)[C@@H]([C@@](C)(O)C(=O)/C=C/C(C)(C)OC(C)=O)[C@H](O)C[C@@]32C)C(C)(C)C1=O | 40 |  |  | 0.34 | 1.4 |  | 2.75 |  |  |  |  | inactive | inactive
CC(=O)OC(C)(C)/C=C/C(=O)[C@](C)(O)[C@H]1[C@H](O)C[C@@]2(C)[C@@H]3CC=C4[C@H](C[C@H](O)C(=O)C4(C)C)[C@]3(C)C(=O)C[C@]12C [CUCURBITACIN B] | 40 |  | 27.7 | 0.02 | 0.8 | 37 | 4.42 | 205 |  | 10.5 | 3 |  | 
